Results as given in ChEMBL document CHEMBL3297685, “Carbonic anhydrase inhibitors: Synthesis, molecular docking, cytotoxic and inhibition of the human carbonic anhydrase isoforms I, II, IX, XII with novel benzenesulfonamides incorporating pyrrole, pyrrolopyrimidine and fused pyrrolopyrimidine moieties” (Bioorg Med Chem, 2014).

Legend:
Carbonic anhydrase 9 = Carbonic anhydrase 9 (Homo sapiens, UniProt Q16790); assay: Inhibition of human recombinant carbonic anhydrase 9 preincubated for 15 mins by stopped-flow CO2 hydrase assay
MCF7 [1] = assay: Cytotoxicity against human MCF7 cells assessed as cell survival at 10 uM after 48 hrs by […]; format: functional; conditions: MCF7, 48 h, read-out: Survival
How it was run: (§1)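 MCF-7 human breast tumour cells seeded at 10^4 cells/well and left 24 h to attach. Compounds in DMSO added at 10, 25, 50 or 100 µM, triplicate wells per concentration, 48 h at 37 °C, 5% CO2. Cells fixed and stained 30 min with 0.4% SRB in 1% acetic acid, bound dye recovered in Tris-EDTA, absorbance read. Surviving fraction reported.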

MCF7 [2] = assay: Cytotoxicity against human MCF7 cells assessed as cell survival at 25 uM after 48 hrs by […]; format: functional; conditions: MCF7, 48 h, read-out: Survival; how it was run: as §1
MCF7 [3] = assay: Cytotoxicity against human MCF7 cells assessed as cell survival at 50 uM after 48 hrs by […]; format: functional; conditions: MCF7, 48 h, read-out: Survival; how it was run: as §1
MCF7 [4] = assay: Cytotoxicity against human MCF7 cells assessed as reduction in cell survival after 48 hrs by MTT assay; conditions: MCF7, 48 h
MCF7 [5] = assay: Cytotoxicity against human MCF7 cells assessed as cell survival at 100 uM after 48 hrs by SRB assay; conditions: MCF7, 48 h, read-out: Survival

Row | Structure (SMILES) | Ki (Carbonic anhydrase 9) [µM] | viability at 10 µM (MCF7 [1]) [%] | viability at 25 µM (MCF7 [2]) [%] | viability at 50 µM (MCF7 [3]) [%] | IC50 (MCF7 [4]) [µM] | viability at 100 µM (MCF7 [5]) [%]
1 | C/C(CC(=O)c1ccccc1)=N/n1cnc2c(c(-c3ccc(Br)cc3)cn2-c2ccc(S(N)(=O)=O)cc2)c1=N | 0.0028 | 38.1 | 33.3 | 25.1 | 7.84 | 30.1
2 | CC1=NN2C=Nc3c(c(-c4ccc(Br)cc4)cn3-c3ccc(S(N)(=O)=O)cc3)C2=NC(c2ccccc2)=C1 | 0.0036 | 30.3 | 30.6 | 27.7 | 7.29 | 28
3 | N#Cc1c(-c2ccc(Br)cc2)cn(-c2ccc(S(N)(=O)=O)cc2)c1N | 0.0063 | 32.7 | 27.3 | 23.3 | 7.56 | 25.5
4 | CCO/C=N/c1c(C#N)c(-c2ccc(Br)cc2)cn1-c1ccc(S(N)(=O)=O)cc1 | 0.0039 | 34 | 29.4 | 24.6 | 7.56 | 25.6
5 | N=c1c2c(-c3ccc(Br)cc3)cn(-c3ccc(S(N)(=O)=O)cc3)c2ncn1N | 0.0027 | 33 | 30.9 | 22.7 | 7.29 | 26.8
6 | N#Cc1c(N)nn2cnc3c(c(-c4ccc(Br)cc4)cn3-c3ccc(S(N)(=O)=O)cc3)c12 | 0.0024 | 34.7 | 29.2 | 21.3 | 7.56 | 22.1
7 | CCOC(=O)c1nc2c3c(-c4ccc(Br)cc4)cn(-c4ccc(S(N)(=O)=O)cc4)c3ncn2n1 | 0.0027 | 30.5 | 28.1 | 27.4 | 7.29 | 30.9
8 | CCOC(=O)Cc1nc2c3c(-c4ccc(Br)cc4)cn(-c4ccc(S(N)(=O)=O)cc4)c3ncn2n1 | 0.003 | 42.6 | 41 | 34.8 | 8.94 | 33.5
9 | CC(=O)Cc1nc2c3c(-c4ccc(Br)cc4)cn(-c4ccc(S(N)(=O)=O)cc4)c3ncn2n1 | 0.0031 | 40 | 39.9 | 36.5 | 8.94 | 35
10 | CCOC(=O)n1c(=O)nc2c3c(-c4ccc(Br)cc4)cn(-c4ccc(S(N)(=O)=O)cc4)c3ncn21 | 0.0026 | 36.1 | 31.1 | 23.2 | 7.56 | 21.6
11 | NS(=O)(=O)c1ccc(-n2cc(-c3ccc(Br)cc3)c3c2ncn2nnnc32)cc1 | – | 34.8 | 29.4 | 25.4 | 7.84 | 21.6
12 | NS(=O)(=O)c1ccc(-n2cc(-c3ccc(Br)cc3)c3c2N=CN2NC(=O)CN=C32)cc1 | – | 39.3 | 35.8 | 33.7 | 8.11 | 36.2
13 | NS(=O)(=O)c1ccc(-n2cc(-c3ccc(Br)cc3)c3c2ncn2[nH]c(=O)c(=O)nc32)cc1 | 0.325 | 43.6 | 36.6 | 35 | 8.66 | 35.8
14 | CC1=CC(C)=NN2C=Nc3c(c(-c4ccc(Br)cc4)cn3-c3ccc(S(N)(=O)=O)cc3)C2=N1 | 0.0496 | 38 | 28.5 | 33.2 | 7.84 | 37.5
15 | N#CC1=C(N)N=C2c3c(-c4ccc(Br)cc4)cn(-c4ccc(S(N)(=O)=O)cc4)c3N=CN2N=C1 | 0.0031 | 38.2 | 38 | 40.1 | 8.11 | 37.9
16 | CCOC(=O)C1=C(N)N=C2c3c(-c4ccc(Br)cc4)cn(-c4ccc(S(N)(=O)=O)cc4)c3N=CN2N=C1 | 0.003 | 37.2 | 37.7 | 35.3 | 7.84 | 39.1
17 | NS(=O)(=O)c1ccc(-n2cc(-c3ccc(Br)cc3)c3c2ncn2nc4c5ccccc5nc-4nc32)cc1 | – | 34.7 | 33.8 | 31.5 | 7.84 | 38.1
18 | CC(=O)N1C(=O)/C(=N\n2cnc3c(c(-c4ccc(Br)cc4)cn3-c3ccc(S(N)(=O)=O)cc3)c2=N)c2ccccc21 | – | 34.2 | 28.7 | 25.9 | 7.56 | 32.6
19 | COc1cccc2c1C(=O)c1c(O)c3c(c(O)c1C2=O)C[C@@](O)(C(=O)CO)C[C@@H]3O[C@H]1C[C@H](N)[C@H](O)[C@H](C)O1 [DOXORUBICIN] | – | 31.4 | 30.9 | 25.1 | – | 26.6
